# Columns and labels:
# Nucleic Acid = assay: Intrinsic Binding constant of compound to DNA at pH 7 and 25 Centigrade; type: functional; conditions: Bos taurus
# Method in brief: (§1)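 DNA titrations were run at constant anthraquinone concentration while the DNA/drug ratio was varied, at 25 °C in 10 mM Tris pH 7.0 with 1 mM EDTA and NaCl added to set ionic strength. Binding was followed by fluorescence quenching, or by absorbance at 500–750 nm for non-fluorescent drugs. McGhee–von Hippel analysis gave the intrinsic constant K and the exclusion parameter n.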
# L1210 = assay: Effective concentration against cell growth of L1210 cell line by 50%; type: functional; conditions: Mus musculus, L1210, read-out: ED50
# Method in brief: (§2)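 HeLa and L1210 cells grown in Dulbecco's modified Eagle's medium with 5% fetal calf serum, antibiotics and L-glutamine. Exponentially growing cells were exposed to drug for 1 h at 37 °C. Growth was scored by MTT, after washing and 96 h drug-free culture, or by cell counting after 72 h. Value is the concentration giving 50% growth inhibition.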
# [1] = Exclusion parameter (base pairs); type: ADME; method in brief: as §1
# HL-60 = assay: Effective concentration against cell growth of HL60 cell line by 50%; type: functional; conditions: Homo sapiens, HL-60, read-out: ED50
# Method in brief: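 HL60 cells grown in RPMI-1640 with 10% fetal calf serum. Exponentially growing cells were exposed to drug for 1 h at 37 °C. Survival was read either by MTT, after washing and 96 h culture in drug-free medium, or by cell counting after 72 h culture. Value is the drug concentration inhibiting cell growth by 50%.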
# HeLa = assay: Effective concentration against cell growth of HeLa cell line by 50%; type: functional; conditions: Homo sapiens, read-out: ED50; method in brief: as §2
# [2] = Exclusion parameter (base pairs; type: ADME
# Method in brief: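 Fluorometric titration at 25 °C in 10 mM Tris pH 7.0, 1 mM EDTA, NaCl set to the chosen ionic strength. DNA/drug ratio varied at constant drug concentration by mixing drug-alone and drug-plus-DNA solutions. Nonfluorescent drugs followed spectrophotometrically at 500–750 nm. Data fitted by McGhee–von Hippel to give K and the exclusion parameter n.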
Structure (SMILES),K x10e-5 (Nucleic Acid) [M⁻¹],EC50 (L1210) [nM],Exclusion parameter [1],EC50 (HL-60) [nM],EC50 (HeLa) [nM],Exclusion parameter [2]
NCCCC[C@H](N)C(=O)NCC(=O)Nc1ccc(NC(=O)CNC(=O)[C@@H](N)CCCCN)c2c1C(=O)c1ccccc1C2=O,17.5,,2.3,> 100000,> 100000,
N[C@@H](Cc1c[nH]c2ccccc12)C(=O)NCC(=O)Nc1ccc(NC(=O)CNC(=O)[C@@H](N)Cc2c[nH]c3ccccc23)c2c1C(=O)c1ccccc1C2=O,,,,30000,,
O=C1c2ccccc2C(=O)c2c(NCCNCCO)ccc(NCCNCCO)c21 [AMETANTRONE],3.4,100,,880,3100,2.7
NC(Cc1c[nH]c2ccccc12)C(=O)NCC(=O)Nc1ccc(NC(=O)CNC(=O)C(N)Cc2c[nH]c3ccccc23)c2c1C(=O)c1ccccc1C2=O (configuration not stated),,,,28000,,

# The next lines start with results.
K x10e-5 (Nucleic Acid) [M⁻¹],EC50 (L1210) [nM],Exclusion parameter [1],EC50 (HL-60) [nM],EC50 (HeLa) [nM],Structure (SMILES),Exclusion parameter [2]
1.7,240,2.2,2000,2700,NCC(=O)NCC(=O)Nc1ccc(N)c2c1C(=O)c1ccccc1C2=O,
33,,2.4,> 100000,> 100000,NCCCCC(N)C(=O)NCC(=O)Nc1ccc(NC(=O)CNC(=O)C(N)CCCCN)c2c1C(=O)c1ccccc1C2=O (configuration not stated),
2.4,800,2.5,2300,2400,NCC(=O)NCC(=O)Nc1ccc(NC(=O)CNC(=O)CN)c2c1C(=O)c1ccccc1C2=O,
2.2,900,2.3,1900,1600,NCC(=O)Nc1ccc(NC(=O)CN)c2c1C(=O)c1ccccc1C2=O,
2.4,,2.4,,,NCC(=O)NCC(=O)NCC(=O)Nc1ccc(NC(=O)CNC(=O)CNC(=O)CN)c2c1C(=O)c1ccccc1C2=O,
3.6,310,2.1,2000,2700,NCC(=O)Nc1ccc(N)c2c1C(=O)c1ccccc1C2=O,
